Source: ChEMBL document CHEMBL1142065, “In vitro and in vivo activities of a new cephalosporin, FR264205, against Pseudomonas aeruginosa” (2007)
In brackets after ≈: the same amount, converted by molar mass. Activity calls are given as the source filed them. No cut-off for these calls is given here.

Experiments:
[1] = test system: Pseudomonas aeruginosa; experiment: Antibacterial activity against Pseudomonas aeruginosa; assay type: functional
Outline: (§1)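 Agar dilution MIC per NCCLS (CLSI) M7-A7 on Mueller-Hinton agar with twofold serial drug dilutions. Inoculum 10^4 CFU per spot, aerobic incubation 18 to 20 h at 35°C. MIC is the lowest concentration preventing visible growth.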

[2] = test system: Pseudomonas aeruginosa; experiment: Antibacterial activity against ceftazidime-resistant Pseudomonas aeruginosa; assay type: functional; outline: as §1
[3] = test system: Pseudomonas aeruginosa; experiment: Antibacterial activity against imipenem-resistant Pseudomonas aeruginosa; assay type: functional; outline: as §1
[4] = test system: Pseudomonas aeruginosa; experiment: Antibacterial activity against ciprofloxacin-resistant Pseudomonas aeruginosa; assay type: functional; outline: as §1
[5] = test system: Pseudomonas aeruginosa; experiment: Antibacterial activity against Pseudomonas aeruginosa FP1380 expressing constitutive AmpC; assay type: functional
Outline: (§2)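 MIC by agar dilution (CLSI M7-A7) on Mueller-Hinton agar with twofold serial drug dilutions; 10^4 CFU spotted per spot; aerobic incubation 18 to 20 h at 35°C; MIC read as lowest concentration preventing visible growth.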

[6] = test system: Pseudomonas aeruginosa; experiment: Antibacterial activity against Pseudomonas aeruginosa PAO1456 expressing constitutive AmpC; assay type: functional; outline: as §1
[7] = test system: Pseudomonas aeruginosa; experiment: Antibacterial activity against Pseudomonas aeruginosa PAO4069 expressing inducible AmpC; assay type: functional; outline: as §1
[8] = test system: Pseudomonas aeruginosa; experiment: Antibacterial activity against Pseudomonas aeruginosa KG2212 producing MexAB-OprM efflux pump; assay type: functional; outline: as §1
[9] = test system: Pseudomonas aeruginosa; experiment: Antibacterial activity against Pseudomonas aeruginosa KG3056 producing MexCD-OprJ efflux pump; assay type: functional; outline: as §1
[10] = test system: Pseudomonas aeruginosa; experiment: Antibacterial activity against Pseudomonas aeruginosa KG4545 producing MexXY efflux pump; assay type: functional; outline: as §1
[11] = test system: Escherichia coli; experiment: Antibacterial activity against Escherichia coli C600 expressing ESBL TEM3; assay type: functional; outline: as §2
[12] = test system: Escherichia coli; experiment: Antibacterial activity against Escherichia coli C600 expressing ESBL TEM4; assay type: functional; outline: as §2
[13] = test system: Escherichia coli; experiment: Antibacterial activity against Escherichia coli C600 expressing ESBL TEM5; assay type: functional; outline: as §2
[14] = test system: Escherichia coli; experiment: Antibacterial activity against Escherichia coli C600 expressing ESBL TEM6; assay type: functional; outline: as §2
[15] = test system: Escherichia coli; experiment: Antibacterial activity against Escherichia coli C600 expressing ESBL TEM8; assay type: functional; outline: as §2
[16] = test system: Escherichia coli; experiment: Antibacterial activity against Escherichia coli C600 expressing ESBL TEM9; assay type: functional; outline: as §2
[17] = test system: Escherichia coli; experiment: Antibacterial activity against Escherichia coli C600 expressing ESBL SHV2; assay type: functional; outline: as §2
[18] = test system: Escherichia coli; experiment: Antibacterial activity against Escherichia coli C600 expressing ESBL SHV3; assay type: functional; outline: as §2
[19] = test system: Escherichia coli; experiment: Antibacterial activity against Escherichia coli C600 expressing ESBL SHV4; assay type: functional; outline: as §2
[20] = test system: Escherichia coli; experiment: Antibacterial activity against Escherichia coli C600 expressing ESBL OXA2; assay type: functional; outline: as §2
[21] = test system: Escherichia coli; experiment: Antibacterial activity against Escherichia coli C600 expressing ESBL CTX-M3; assay type: functional; outline: as §2
[22] = test system: Escherichia coli; experiment: Antibacterial activity against Escherichia coli C600 expressing ESBL CTX-M18; assay type: functional; outline: as §2
[23] = test system: Escherichia coli; experiment: Antibacterial activity against Escherichia coli C600; assay type: functional; outline: as §2
[24] = test system: Pseudomonas aeruginosa; experiment: Antibacterial activity against Pseudomonas aeruginosa 22029 expressing metallo beta lactamase; assay type: functional; outline: as §1
[25] = test system: Pseudomonas aeruginosa; experiment: Antibacterial activity against Pseudomonas aeruginosa KG4001 producing MexEF-OprN efflux pump; assay type: functional; outline: as §1
[26] = test system: Pseudomonas aeruginosa; experiment: Antibacterial activity against Pseudomonas aeruginosa PAO1; assay type: functional; outline: as §1
[27] = test system: Pseudomonas aeruginosa; experiment: Antibacterial activity against Pseudomonas aeruginosa PAO4222; assay type: functional; outline: as §1
[28] = test system: Pseudomonas aeruginosa; experiment: Reduction in susceptibility against Pseudomonas aeruginosa PAO1 after single passage; assay type: functional, organism-based
Outline: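 PAO1 passaged daily for five consecutive days in fresh Mueller-Hinton broth with twofold drug dilution series. Each next inoculum came from the tube at one-fourth the MIC. MIC change was followed across passages.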

[29] = test system: Pseudomonas aeruginosa; experiment: Antibacterial activity against Pseudomonas aeruginosa 93; assay type: functional; outline: as §2
[30] = test system: Pseudomonas aeruginosa; experiment: Efficacy against Pseudomonas aeruginosa 93 pulmonary infection in mouse assessed as reduction in bacterial counts at 2 mg/kg, sc; assay type: functional, organism-based; parameters: dose 2 mg/kg
Outline: (§3)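 Male ICR mice (4 weeks), made neutropenic with cyclophosphamide 200 mg/kg ip 4 days before infection. Under pentobarbital anesthesia (50 mg/kg iv) they were challenged intranasally with 3.30 log10 CFU of strain 93, grown on tryptic soy agar 35°C 20 h and suspended in saline. Dosed sc twice daily for 3 days from 3 h post-infection. Lung viable counts taken the day after last dose; 6 mice/dose.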

[31] = test system: Pseudomonas aeruginosa; experiment: Efficacy against Pseudomonas aeruginosa 93 pulmonary infection in mouse assessed as reduction in bacterial counts at 10 mg/kg, sc; assay type: functional, organism-based; parameters: dose 10 mg/kg; outline: as §3
[32] = test system: Pseudomonas aeruginosa; experiment: Efficacy against Pseudomonas aeruginosa 93 assessed as reduction in bacterial counts in mouse urinary tract infection model at 0.5 mg/kg; assay type: functional, organism-based; parameters: dose 0.5 mg/kg; details: Urine
Outline: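 Female ICR mice (4 weeks) were denied water 1 day. Under pentobarbital anesthesia they received 4.32 log10 CFU of strain 93 via the […], which was then clamped 5 h. Dosed sc at 5 h post-challenge plus twice daily for 2 days. Bilateral kidney viable counts taken the day after last treatment; 6 mice/dose.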

[33] = test system: Escherichia coli; experiment: Antibacterial activity against Escherichia coli C600 expressing ESBL TEM7; assay type: functional; outline: as §2
[34] = test system: Escherichia coli; experiment: Antibacterial activity against Escherichia coli C600 expressing TEM1; assay type: functional; outline: as §2
[35] = test system: Escherichia coli; experiment: Antibacterial activity against Escherichia coli C600 expressing TEM2; assay type: functional; outline: as §2
[36] = test system: Escherichia coli; experiment: Antibacterial activity against Escherichia coli C600 expressing SHV1; assay type: functional; outline: as §2
[37] = test system: Escherichia coli; experiment: Antibacterial activity against Escherichia coli C600 expressing OXA1; assay type: functional; outline: as §2

Work on `O=C(O)c1cn(C2CC2)c2cc(N3CCNCC3)c(F)cc2c1=O` [CIPROFLOXACIN] yielded an MIC50 [1] of 0.25 µg/mL (≈ 0.754 µM), an MIC90 [1] of 8 µg/mL (≈ 24.1 µM) and an MIC50 [2] of 2 µg/mL (≈ 6.04 µM). It also gave an MIC90 [2] of 64 µg/mL (≈ 193 µM), an MIC50 [3] of 1 µg/mL (≈ 3.02 µM) and an MIC90 [3] of 8 µg/mL (≈ 24.1 µM). It also gave an MIC50 [4] of 8 µg/mL (≈ 24.1 µM) and an MIC90 [4] of 64 µg/mL (≈ 193 µM).
`C[C@@H](O)[C@H]1C(=O)N2C(C(=O)O)=C(SCCNC=N)C[C@H]12` [IMIPENEM ANHYDROUS] showed an MIC [5] of 0.5 µg/mL (≈ 1.67 µM), an MIC [6] of 1 µg/mL (≈ 3.34 µM) and an MIC [7] of 1 µg/mL (≈ 3.34 µM). The MIC [8] was 1 µg/mL (≈ 3.34 µM), the MIC [9] was 0.5 µg/mL (≈ 1.67 µM) and the MIC [10] was 1 µg/mL (≈ 3.34 µM). The MIC [11] was 0.25 µg/mL (≈ 0.835 µM), the MIC [12] was 0.25 µg/mL (≈ 0.835 µM) and the MIC [13] was 0.25 µg/mL (≈ 0.835 µM). The MIC [14] was 0.25 µg/mL (≈ 0.835 µM), the MIC [15] was 0.25 µg/mL (≈ 0.835 µM) and the MIC [16] was 0.25 µg/mL (≈ 0.835 µM). For the same molecule, the MIC [17] was 0.25 µg/mL (≈ 0.835 µM), the MIC [18] was 0.25 µg/mL (≈ 0.835 µM) and the MIC [19] was 0.25 µg/mL (≈ 0.835 µM). For the same molecule, the MIC [20] was 0.25 µg/mL (≈ 0.835 µM), the MIC [21] was 0.25 µg/mL (≈ 0.835 µM) and the MIC [22] was 0.25 µg/mL (≈ 0.835 µM). It also gave an MIC [23] of 0.25 µg/mL (≈ 0.835 µM), an MIC [24] of 128 µg/mL (≈ 428 µM) and an MIC [25] of 1 µg/mL (≈ 3.34 µM). For the same molecule, the MIC [26] was 4 µg/mL (≈ 13.4 µM), the MIC [27] was 1 µg/mL (≈ 3.34 µM) and the Activity [28] was “Active”. For the same molecule, the MIC [29] was 1 µg/mL (≈ 3.34 µM), the Activity [30] was “Active” and the Activity [31] was “Active”. The Activity [32] was “Active”, the MIC [33] was 0.25 µg/mL (≈ 0.835 µM) and the MIC50 [1] was 2 µg/mL (≈ 6.68 µM). It also gave an MIC90 [1] of 16 µg/mL (≈ 53.4 µM), an MIC50 [2] of 16 µg/mL (≈ 53.4 µM) and an MIC90 [2] of 32 µg/mL (≈ 107 µM). The MIC [3] was 16 µg/mL (≈ 53.4 µM), the MIC50 [3] was 16 µg/mL (≈ 53.4 µM) and the MIC90 [3] was 32 µg/mL (≈ 107 µM). It also gave an MIC50 [4] of 8 µg/mL (≈ 26.7 µM), an MIC90 [4] of 16 µg/mL (≈ 53.4 µM) and an MIC [34] of 0.125 µg/mL (≈ 0.418 µM). It also gave an MIC [35] of 0.25 µg/mL (≈ 0.835 µM), an MIC [36] of 0.25 µg/mL (≈ 0.835 µM) and an MIC [37] of 0.25 µg/mL (≈ 0.835 µM).
